How the values were obtained:
KCL-22 [1] = assay: Cytotoxicity against human KCL22 cells harboring ABL1 T315I mutant assessed as cell viability at 1 uM after 48 hrs by MTS assay relative to control; assay type: functional; conditions: for viability at 1 µM: Homo sapiens, KCL-22, 48 h, read-out: Activity
How it was run: (§1)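 Single-concentration screen: KCL-22 cells, or KCL-22 cells expressing T315I mutant Bcr-Abl, grown in RPMI-1640 with 10% FBS. Cells were seeded at 10 000/well, held overnight at 37 °C in 5% CO2, then exposed to 1 μM compound for 48 h, with DMSO as vehicle control. Viability was read by MTS tetrazolium-to-formazan conversion, absorbance 490 nm, in triplicate.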

KCL-22 [2] = assay: Cytotoxicity against human KCL22 cells assessed as cell viability at 1 uM after 48 hrs by MTS assay relative to control; assay type: functional; conditions: for viability at 1 µM: Homo sapiens, KCL-22, 48 h, read-out: Activity; how it was run: as §1
KCL-22 [3] = assay: Cytotoxicity against human KCL22 cells assessed as reduction in cell viability after 48 hrs by MTS assay; assay type: functional, cell-based
[4] = target: Tyrosine-protein kinase ABL1 (Homo sapiens, UniProt P00519, T315I); assay: Inhibition of recombinant ABL1 T315I mutant (unknown origin) after 120 mins in presence of [33P]ATP
[5] = target: Tyrosine-protein kinase ABL1 (Homo sapiens, UniProt P00519); assay: Inhibition of recombinant ABL1 (unknown origin) after 120 mins in presence of [33P]ATP
[6] = target: Tyrosine-protein kinase JAK2 (Homo sapiens, UniProt O60674); assay: Inhibition of recombinant JAK2 (unknown origin) after 120 mins in presence of [33P]ATP
Aurora kinase A = target: T1, Aurora kinase A (Homo sapiens, UniProt O14965); assay: Inhibition of recombinant Aurora A (unknown origin) after 120 mins in presence of [33P]ATP
T1 sequence (O14965 whole entry): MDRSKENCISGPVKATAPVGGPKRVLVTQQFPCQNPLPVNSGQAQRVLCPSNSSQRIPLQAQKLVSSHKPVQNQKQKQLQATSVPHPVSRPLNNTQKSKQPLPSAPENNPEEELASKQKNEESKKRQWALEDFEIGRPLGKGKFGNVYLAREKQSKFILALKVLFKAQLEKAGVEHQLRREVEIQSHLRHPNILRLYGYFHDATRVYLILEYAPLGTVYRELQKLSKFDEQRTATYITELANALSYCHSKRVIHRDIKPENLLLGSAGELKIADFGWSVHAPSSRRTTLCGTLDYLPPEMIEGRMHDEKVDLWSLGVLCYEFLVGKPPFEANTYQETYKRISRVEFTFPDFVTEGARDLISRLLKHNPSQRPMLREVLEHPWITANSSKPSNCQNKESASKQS

[7] = target: Proto-oncogene tyrosine-protein kinase Src (Homo sapiens, UniProt P12931); assay: Inhibition of recombinant c-Src (unknown origin) after 120 mins in presence of [33P]ATP
KCL-22 [8] = assay: Cytotoxicity against human KCL22 cells harboring ABL1 T315I mutant assessed as reduction in cell viability after 48 hrs by MTS assay; assay type: functional, cell-based; conditions: KCL-22, 48 h

Proto-oncogene tyrosine-protein kinase Src, sequence (P12931 2-536 limits assumed): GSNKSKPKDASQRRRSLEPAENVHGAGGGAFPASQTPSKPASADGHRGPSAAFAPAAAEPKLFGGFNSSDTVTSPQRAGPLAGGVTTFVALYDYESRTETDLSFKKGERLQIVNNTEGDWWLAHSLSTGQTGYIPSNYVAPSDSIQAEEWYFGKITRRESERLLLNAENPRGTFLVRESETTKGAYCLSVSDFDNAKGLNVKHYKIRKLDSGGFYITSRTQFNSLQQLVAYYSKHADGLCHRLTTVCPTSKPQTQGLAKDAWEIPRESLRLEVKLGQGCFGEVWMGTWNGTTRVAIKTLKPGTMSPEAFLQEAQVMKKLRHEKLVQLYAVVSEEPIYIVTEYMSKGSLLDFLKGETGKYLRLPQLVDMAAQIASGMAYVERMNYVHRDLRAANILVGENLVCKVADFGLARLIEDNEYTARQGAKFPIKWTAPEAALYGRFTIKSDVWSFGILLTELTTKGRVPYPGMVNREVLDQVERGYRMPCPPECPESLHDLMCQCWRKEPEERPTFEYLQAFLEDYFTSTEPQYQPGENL
Tyrosine-protein kinase JAK2, sequence (O60674 whole entry): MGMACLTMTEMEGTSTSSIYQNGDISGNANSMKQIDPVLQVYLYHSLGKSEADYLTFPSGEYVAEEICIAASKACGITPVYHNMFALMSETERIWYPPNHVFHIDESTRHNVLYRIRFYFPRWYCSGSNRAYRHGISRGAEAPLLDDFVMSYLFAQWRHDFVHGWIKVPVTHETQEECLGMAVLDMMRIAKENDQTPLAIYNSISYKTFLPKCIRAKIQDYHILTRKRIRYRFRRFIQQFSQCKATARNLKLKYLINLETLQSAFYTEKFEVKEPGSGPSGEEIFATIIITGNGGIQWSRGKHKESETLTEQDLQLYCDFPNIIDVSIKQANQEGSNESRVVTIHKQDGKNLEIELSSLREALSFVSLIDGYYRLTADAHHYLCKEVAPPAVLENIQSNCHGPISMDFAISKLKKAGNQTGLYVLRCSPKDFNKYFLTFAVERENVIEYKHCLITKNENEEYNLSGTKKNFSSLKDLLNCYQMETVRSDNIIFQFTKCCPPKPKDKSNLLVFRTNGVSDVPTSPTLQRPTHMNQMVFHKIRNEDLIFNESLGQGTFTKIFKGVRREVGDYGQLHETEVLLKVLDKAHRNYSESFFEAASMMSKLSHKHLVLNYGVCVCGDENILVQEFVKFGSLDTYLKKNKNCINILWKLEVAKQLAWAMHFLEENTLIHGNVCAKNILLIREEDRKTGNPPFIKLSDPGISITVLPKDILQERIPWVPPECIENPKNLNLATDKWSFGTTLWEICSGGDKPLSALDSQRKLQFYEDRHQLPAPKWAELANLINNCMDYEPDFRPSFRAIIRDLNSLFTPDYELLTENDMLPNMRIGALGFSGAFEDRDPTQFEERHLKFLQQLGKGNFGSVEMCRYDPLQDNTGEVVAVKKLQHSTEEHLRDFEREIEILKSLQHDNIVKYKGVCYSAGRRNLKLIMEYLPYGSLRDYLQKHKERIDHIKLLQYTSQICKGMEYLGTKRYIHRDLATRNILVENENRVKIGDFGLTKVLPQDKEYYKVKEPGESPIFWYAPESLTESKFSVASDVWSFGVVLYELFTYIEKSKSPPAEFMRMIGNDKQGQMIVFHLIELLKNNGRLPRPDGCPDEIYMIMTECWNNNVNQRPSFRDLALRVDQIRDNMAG

SMILES | Activity (KCL-22 [1]) [%] | Activity (KCL-22 [2]) [%] | IC50 (KCL-22 [3]; Homo sapiens, KCL-22, 48 h) [nM] | IC50 [4] [nM] | IC50 [5] [nM] | IC50 [6] [nM] | IC50 (Aurora kinase A) [nM] | IC50 [7] [nM] | viability at 1 µM (KCL-22 [1]) [%] | IC50 (KCL-22 [8]) [nM] | viability at 1 µM (KCL-22 [2]) [%] | IC50 (KCL-22 [3]; kcl-22) [nM]
CN1CCN(CCO/N=C2/C(=C3/C(=O)Nc4cc(Br)ccc43)Nc3ccccc32)CC1 [listing 1 of 2 here] | >50 | <50 | 900 | – | – | – | – | – | – | – | – | –
O=C1Nc2cc(Br)ccc2/C1=C1/Nc2ccccc2/C1=N\OCCN1CCCC1 [listing 1 of 2 here] | <50 | <50 | – | 4560 | 106 | 7460 | 79 | 4.9 | – | – | – | –
O=C1Nc2cc(Br)ccc2/C1=C1/Nc2ccccc2/C1=N\OCCN1CCN(CCO)CC1 | >50 | <50 | 830 | – | – | – | – | – | – | – | – | –
O=C1Nc2cc(Br)ccc2/C1=C1/Nc2ccccc2/C1=N\OCCN1CCNCC1 [listing 1 of 2 here] | – | – | – | 9.4 | 0.87 | 224 | 7.1 | < 0.5 | < 50 | 430 | < 50 | 330
O=C1Nc2cc(Br)ccc2/C1=C1/Nc2ccccc2/C1=N\OCCN1CCN(CCOCCO)CC1 [listing 1 of 2 here] | >50 | >50 | – | 5160 | 34.1 | > 10000 | 14.9 | 0.83 | – | – | – | –
CN(CCO/N=C1/C(=C2/C(=O)Nc3cc(Br)ccc32)Nc2ccccc21)CC(O)CO (centres undefined) [listing 1 of 2 here] | <50 | <50 | – | 178 | 7.2 | 551 | 9.7 | < 0.5 | – | – | – | –
COCCN1CCN(CCO/N=C2/C(=C3/C(=O)Nc4cc(Br)ccc43)Nc3ccccc32)CC1 [listing 1 of 2 here] | – | – | – | > 10000 | 3440 | > 10000 | > 10000 | 3.9 | < 50 | – | > 50 | –
O=C1Nc2cc(Br)ccc2/C1=C1/Nc2ccccc2/C1=N\OCC(O)CO (centres undefined) | – | – | 750 | – | – | – | – | – | > 50 | – | < 50 | –
O=C1Nc2cc(Br)ccc2/C1=C1/Nc2ccccc2C1=O | – | – | – | – | – | – | – | – | > 50 | – | > 50 | –
O=C1Nc2cc(Br)ccc2/C1=C1/Nc2ccccc2/C1=N\O [6BIO] | – | – | – | – | – | – | – | – | > 50 | – | > 50 | –
N#Cc1ccc(NC(=O)O/N=C2/C(=C3/C(=O)Nc4cc(Br)ccc43)Nc3ccccc32)cc1 | – | – | – | – | – | – | – | – | > 50 | – | > 50 | –
O=C1Nc2cc(Br)ccc2/C1=C1/Nc2ccccc2/C1=N\OCCN1CCN(CCOCCO)CC1 [listing 2 of 2 here] | – | – | – | – | – | – | – | – | < 50 | – | > 50 | –
O=C1Nc2cc(Br)ccc2/C1=C1/Nc2ccccc2/C1=N\OCCN1CCNCC1 [listing 2 of 2 here] | >50 | <50 | – | – | – | – | – | – | – | – | – | 780
CN(CCO/N=C1/C(=C2/C(=O)Nc3cc(Br)ccc32)Nc2ccccc21)CC(O)CO (centres undefined) [listing 2 of 2 here] | – | – | – | 194 | 10.2 | 589 | – | 0.61 | < 50 | – | < 50 | –
CN1CCN(CCO/N=C2/C(=C3/C(=O)Nc4cc(Br)ccc43)Nc3ccccc32)CC1 [listing 2 of 2 here] | – | – | – | – | – | – | – | – | > 50 | – | < 50 | 500
COCCN1CCN(CCO/N=C2/C(=C3/C(=O)Nc4cc(Br)ccc43)Nc3ccccc32)CC1 [listing 2 of 2 here] | <50 | >50 | – | > 10000 | 468 | > 10000 | 330 | 1.7 | – | – | – | –
O=C1Nc2cc(Br)ccc2/C1=C1/Nc2ccccc2/C1=N\OCCN1CCCC1 [listing 2 of 2 here] | – | – | – | 5940 | – | 4410 | 175 | 2.2 | < 50 | – | < 50 | –

Source: ChEMBL document CHEMBL4041496, “Natural-Based Indirubins Display Potent Cytotoxicity toward Wild-Type and T315I-Resistant Leukemia Cell Lines” (J Nat Prod, 2016)
